According to PubChem BioAssay:
Some of the results follow. Active and inactive are the calls of the source. Cut-off read from the data, not from the text of the source: active = inhibition above about 40%; inactive = the rest.

Assay: inhibitors of PAF-induced NF-kB signaling, retest, confirmation, cell-based, GFP fluorescence, single concentration (AID 602472);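 note: stimulus PAF is a Pseudomonas aeruginosa filtrate and not platelet activating factor; plate controls were DMSO wells with stimulus for no effect and unstimulated DMSO wells for full effect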
Conditions: KKLEB CF airway cells, overnight, at 5 µM, hits give high values
Method in brief: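 Material – KKLEB NFkB-GFP reporter cells · Buffer or medium – medium with 2% FBS for cells, serum-free medium for stimulus · Incubation – 2 h pretreatment, overnight stimulation · Signal – reporter fluorescence (GFP) · Also added – Pseudomonas aeruginosa filtrate (PAF) as NFkB-activating stimulus · Doses – 5 µM single dose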

inhibition, active:
COc1cc(C2c3cc4c(cc3C(O)C3COC(=O)C23)OCO4)cc(OC)c1OC (centres undefined) 83.3%, CCOC(=O)c1c(-c2ccccc2)oc2cc(Br)c(O)c(C=O)c12 90.8%, CCCc1nc2c(c(=O)c3ccccc3n2C)c(=O)n1C1CCCCCC1 46.9%, CCSc1nsc(NC(=O)Nc2cccc(C(C)=O)c2)n1 98.9%, COc1cncc(-c2cnc3sc(NCCc4ccccn4)nn23)c1 76.6%, C=CCSc1nsc(NC(=O)Nc2cccc(C(C)=O)c2)n1 98.3%, Cc1cccc2sc(N(CCCN(C)C)C(=O)CCS(=O)(=O)c3ccccc3)nc12 84.3%, O=C(NNc1ccccc1Cl)C(O)(c1cccc(C(F)(F)F)c1)c1cccc(C(F)(F)F)c1 63%, COc1cc(OC)cc(C(=O)N[C@H](C(=O)Nc2nc3ccccc3[nH]2)C(C)C)c1 85.8%, C#CCN(C[C@@H]1[C@@H](OC(=O)NC2CC2)[C@@H](OC(=O)NC2CC2)Cn2c(=O)ccc(=O)n21)S(=O)(=O)c1ccc(C)cc1 61.6%, C=C1C(=O)[C@]23C[C@H]1CCC2[C@@]1(C)C(C[C@@H]3O)[C@](C)(C(=O)O)CC[C@@H]1O (some centres undefined) 83%, O=C1Nc2ccccc2/C1=C/c1ccnc2ccccc12 55%, Cc1ccc(NC(=O)Nc2nnc(-c3ccncc3)s2)cc1 59.6%, Cc1ccc(CCC(=O)Nc2ncc(Cc3cc(Cl)ccc3Cl)s2)o1 83.8%, CC(=O)Oc1c(C(=O)c2nnc(C)o2)c(=O)n(Cc2ccccc2)c2ccccc12 59%, CC(C)C[C@H]1CNC(=S)N1C[C@H]1CCCN1C[C@H](Cc1ccc(O)cc1)N1C[C@H](Cc2ccc(O)cc2)N(CC2CCCCC2)C1=S 56.7%, CN(C)C(=O)c1cccc(-c2cnc3sc(NCc4ccc5c(c4)OCO5)nn23)c1 97.2%, O=C(Nc1ccc(Cl)cc1)Nc1nnc(/C=C/c2ccccc2)s1 50.8%, C=CCc1cc(S(=O)(=O)c2ccc(O)c(CC=C)c2)ccc1O 48.8%, COc1ccc(CNc2ncnc3ccccc23)cc1 47.6%, Clc1ccc2c(c1)C1=C(C(c3ccncc3)O2)C(c2ccc(Br)cc2)n2ncnc2N1 (centres undefined) 50%, COc1cccc2sc(N(CCCN(C)C)C(=O)CCS(=O)(=O)c3ccccc3)nc12 102%, NC(=O)c1sc2nc3c(c(-c4ccccc4)c2c1N)CCC3 93.2%, Cc1ncc(CC(=O)n2cc(C(=O)c3cc(Cl)ccc3O)cn2)s1 47.9%, O=C(CSc1nc(C2CC2)nc2ccccc12)Nc1cccc(O)c1 50.6%, COc1ccc(CNC(=O)C(c2ccc(O)cc2)N(Cc2ccco2)C(=O)c2snc(C(N)=O)c2N)cc1 (centres undefined) 49.2%, O=[N+]([O-])c1ccc(Oc2ccc(F)cc2Br)c2ccncc12 77.7%, COC(=O)c1ccc(NC(=O)c2ccccc2NS(=O)(=O)c2ccccc2)cc1 69.8%, CCc1ccc(N(CC)c2ncnc3nc[nH]c23)cc1 62.6%, CC(C)c1ccc2c(c1)c(SC(C)(C)C)c(CC(C)(C)C(=O)O)n2Cc1ccc(Cl)cc1 41.5%, CN(C)c1ccnc2sc3c(=O)n(Cc4ccccc4)cnc3c12 91.5%

inhibition, inactive:
O=C(Nc1ccc2oc(-c3ccc4ccccc4c3)nc2c1)c1cccs1 38.7%, CCOC(=O)C(C(=O)c1ccccc1)C(c1ccccc1)c1nccc2ccccc12 (centres undefined) 14.4%, COc1ccc(NC(=O)c2cc(-c3cc(OC)c(OC)c(OC)c3)nc3ccccc23)c(OC)c1 24.8%, Cc1c(C)c2ccc(OCC(=O)N3CCN(c4cccc(Cl)c4)CC3)cc2oc1=O 10.3%, CC1(C)O[C@@H]2CC3C4C[C@H](F)C5=CC(=O)C=CC5(C)C4C(O)CC3(C)[C@]2(C(=O)CO)O1 (some centres undefined) 27.4%, CC(C)CC1C(=O)N(Cc2cn(CC3CCCCC3)nn2)CCS(=O)(=O)N1Cc1ccc(-c2ccc(Cl)cc2)cc1 (centres undefined) 32.8%, COc1ccc(NC(=S)SC)cc1OC 39.3%, c1nnc2c3c4c(sc3ncn12)CCC4 22.1%
